Results from ChEMBL document CHEMBL4513216, “Probing the Open Global Health Chemical Diversity Library for Multistage-Active Starting Points for Next-Generation Antimalarials” (ACS Infect Dis, 2020).

Test: Toxicity liver stage against HepG2, at 10uM
Assay type: cell-based
Parameters: test concentration 10 uM, cell line HepG2-A16-CD81EGFP
Settings: human, HepG2-A16-CD81EGFP cells; read-out: INHIBITION
Procedure, shortened: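 Uninfected HepG2-A16-CD81EGFP cells, 3 × 10^3 per well, 1536-well, plated on prespotted compound at 10 μM final, parasite-free screening media added to match infected plates; puromycin 10 μM positive, DMSO 0.5% negative; run in parallel with 48 h PbLuc assay at 37 °C, 5% CO2; viability by CellTiter-Glo luminescence, normalized to controls.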

| Structure (SMILES) | cytotoxicity at 10 µM |
| --- | --- |
| CC(C)(C)c1cc(C[C@H]2CNCC[C@H]2CC(=O)NC2CCCCC2)no1 | 2.82% |
| Cc1ccc(CN2C[C@H]3CN(Cc4ccccc4Cl)CCN3C2=O)cc1 | -10.3% |
| O=C(C1CCOCC1)N1CCN2C(=O)N(Cc3ccc(F)cc3)C[C@H]2C1 | -1.34% |
| Cc1ccc(-c2cn3c(n2)CO[C@@H](CNCc2nccs2)C3)cc1 | -7.31% |
| COc1ccc2c(ccn2CCC(=O)Nc2n[nH]c(C(C)C)n2)c1 | 3.3% |
| O=C(Nc1nc2c(s1)CCC2)NC1CCCC1 | -8.6% |
| O=S(=O)(NCCC(O)c1cccs1)c1ccccc1Cl (stereo not given) | 1.87% |
| CC(=O)N1CCN(C(=O)Nc2ccccc2)CC2(CC(=O)N(C)C2)C1 (stereo not given) | -8.93% |
| Cc1ccc(S(=O)(=O)N2C[C@@H]3CCN[C@@H]3C2)cc1 | 2.94% |
| CC(C)CNC(=O)c1nc2c(s1)CCN(C(=O)c1cccnc1)CC2 | 7.1% |
| Cc1cnc(N2CC[C@@H]3CN(CCC(C)C)S(=O)(=O)[C@@H]3CC2)nc1 | -3.1% |
| Cn1nc(C#N)c2c1CN(C(=O)c1ccsc1)CCC2 | -126% |
| O=C(NCCCN1CCCC1=O)c1nc(-c2ccc3cc[nH]c3c2)no1 | -7.99% |
| Cc1c(C(=O)O)cnn1-c1ccc(-c2nc(C(C)C)no2)cn1 | -3.42% |
| CC(C)n1[nH]c(=O)c2c1NC(=O)CC2c1cccc(O)c1 (stereo not given) | 10.6% |
| O=C(Nc1nc2c(s1)CN(S(=O)(=O)C1CC1)CC2)c1c(F)cccc1F | -14.1% |
| O=C(c1nc(-c2ccc3cc[nH]c3c2)no1)N1CCCC1 | -3.29% |
| COCC1COCCC12CCN(C(=O)CCOc1ccccc1)CC2 (stereo not given) | -18.7% |
| Cc1ccc(CNc2cc3[nH]c(O)nc3cc2C)cc1 | 22.2% |
| Cn1nc(C(=O)NCc2ccccn2)c2c1CCS(=O)(=O)C2 | 7.21% |
| Cc1cc(C)nc(N(C)CCn2ccnc2C)n1 | -5.42% |
| CC1CCc2nn(CCNC(=O)Cc3cccs3)c(=O)cc2C1 (stereo not given) | 6.83% |

| Structure (SMILES) | cytotoxicity at 10 µM |
| --- | --- |
| CC(C)(CNC(=O)C(C)(C)Oc1ccc2c(c1)CCCC2=O)C(N)=O | -2.25% |
| Cc1nnc(NCc2ccc(Br)cc2)o1 | 1.66% |
| O=C(Nc1cccnc1)Nc1ccn(CC(F)F)n1 | -4.63% |
| OCCN1CCCCC1C1OCCO1 (stereo not given) | 6.66% |
| Cc1cccc(C(=O)N(C)CC(=O)N2CCCC2)c1C | -0.291% |
| CNC(=O)C1Cc2ccccc2CN1C(=O)CC(C)C (stereo not given) | -150% |
| COc1ccccc1C(C)(C)NC(=O)c1ccc(F)c(NC(C)=O)c1 | -142% |
| NC(=O)CN(Cc1ncc(-c2ccc(Cl)cc2)o1)C1CCCC1 | -1.99% |
| Cc1noc(C2CCN(Cn3cc(Br)cn3)CC2)n1 | 0.277% |
| CC(C)(CNC(=O)Nc1cccc(-c2nccs2)c1)C(N)=O | -10% |
| CC(Nc1cccc2c1OCCO2)C(=O)NC(N)=O (stereo not given) | 2.76% |
| CCNC(=O)NC(=O)CNC(C)(CC)c1nc(C)cs1 (stereo not given) | 6.99% |
| CCN(CC(F)(F)F)C(=O)C1CCCN(Cc2ccno2)C1 (stereo not given) | -2.33% |
| CC(C)OCCC(=O)Nc1cccc(N2CCN(CC3CC3)CC2)c1 | -1.11% |
| Cn1nc2c(cc1=O)CN(CC(=O)Nc1cc(C(C)(C)C)no1)CC2 | -4.1% |
| Cc1cccc(OCC(O)CNCc2c(C)nn(C)c2N(C)C)c1 (stereo not given) | -2.45% |
| Cc1cccc(-c2nc(CN3CC(n4nc(C)cc4C)C3)no2)c1 | 1.37% |
| O=C(c1cccc(-n2cnnn2)c1)N1CCC2(CC1)OCCO2 | -126% |
| COc1ccc(C2CCCN2S(=O)(=O)N(C)C)cc1 (stereo not given) | 5.08% |
| Cc1ncsc1CCN1CCC(N(C)Cc2ncc(C(C)C)o2)C1 (stereo not given) | -7.49% |
| Cc1cccc(C(=O)Nc2cccc3c2CCCC3)n1 | -2.35% |
| O=S(=O)(CCCS(=O)(=O)c1ccc2c(c1)OCCCO2)c1ccccc1 | -2.76% |

| Structure (SMILES) | cytotoxicity at 10 µM |
| --- | --- |
| O=S1(=O)CCC(N2CCN(c3cc(C(F)(F)F)ccn3)CC2)C1 (stereo not given) | -3.97% |
| COc1cccc(CN(C(=O)Nc2nncs2)C2CCC(O)CC2)c1 (stereo not given) | -0.67% |
| O=C(c1[nH]nc(C2CC2)c1Cl)N1CCCC1 | -3.78% |
| CCN(CCCNC(=O)c1cc2cccc(F)c2o1)S(C)(=O)=O | 4.35% |
| CCCn1ccnc1SCCNS(=O)(=O)c1ccccc1 | -12.8% |
| Cc1cnn(CC(C)NCC(=O)NCCc2cccs2)c1 (stereo not given) | 6.41% |
| CC(O)CN1CCC(CN(C)Cc2ccc(C(N)=O)cc2)CC1 (stereo not given) | -1.66% |
| CC(CNC(=O)NCc1ccsc1)CC1(C)OCCO1 (stereo not given) | 1.24% |
| CC(C(=O)N(C)C)S(=O)(=O)c1cc2c(cc1Cl)OCCO2 (stereo not given) | 7.71% |
| Cc1nn(C)c(C)c1C1CCCN1c1ncnc2[nH]ccc12 (stereo not given) | 3.45% |
| CCCc1cc(NC(=O)c2cccc(N3CCCNC3=O)c2)n[nH]1 | 3.14% |
| COc1c(CNC2(c3ccc(Cl)cc3)CCC2)c(C)nn1C | 4.22% |
| CC(C)C1CN(C(=O)Nc2cnn(CC(F)F)c2)CCS1 (stereo not given) | 12.6% |
| CC(C)(CC(=O)N(CC(N)=O)C1CCCC1)c1ccccc1 | -4.95% |
| Cc1ccc(S(=O)(=O)N2CSCC2C(=O)N(C)C2CC2)cc1Cl (stereo not given) | -9.42% |
| CC(C)c1n[nH]c(C2CN(C(=O)CCCn3cccn3)CCO2)n1 (stereo not given) | -7.85% |
| CN(CCc1cn[nH]c1)C(=O)C1CC(=O)N(Cc2ccccn2)C1 (stereo not given) | -6.47% |
| NC(=O)CN1CCC(C(=O)NCc2ccc3c(c2)OCCCO3)CC1 | -6.42% |
| O=c1n(CC2COCCO2)nc(CC2CCNCC2)n1-c1ccccc1 (stereo not given) | -3.41% |
| Cc1nn(CC(=O)NCCc2ccncc2)c(=O)n1Cc1ccccc1 | 18.5% |
| COCCOCC(=O)N1CCCC(c2ncc[nH]2)C1 (stereo not given) | -4.59% |
| CCCc1nnc(NC2CCN(C3CCCC3)CC2)o1 | -2.66% |

| Structure (SMILES) | cytotoxicity at 10 µM |
| --- | --- |
| COc1ccc(NC(=O)CCC2CCCN(S(=O)(=O)C3CC3)C2)c(C)c1 (stereo not given) | -3.41% |
| CC(=O)c1ccc(NC(=O)NC(C(=O)N(C)C)C(C)C)cc1 (stereo not given) | -5.55% |
| NS(=O)(=O)c1ccc(F)c(C(=O)NCCSC2CCCCC2)c1 | 4.69% |
| Nc1nnc(CCCNc2ncnc3c2CCN(C(=O)C2CC2)C3)s1 | -3.94% |
| Cc1cc(C)nc(N2CCC(c3nnc(CN(C)C)n3C3CC3)CC2)n1 | -0.578% |
| CCCNc1ncc(CN2CCOC(Cc3cccc(F)c3)C2)cn1 (stereo not given) | -8.65% |
| COc1cccc2c1OCC(C(=O)N1CCN(C3CCCC3)C(=O)C1)C2 (stereo not given) | -4.9% |
| CCn1ncc2[nH]c(-c3ccc(OC)c(COC)c3)nc21 | 6.34% |
| O=C(CCc1nc(Cl)n[nH]1)N1C[C@@H](CN2CCCCCC2)[C@@H](CO)C1 | 0.152% |
| Cc1cc(NCc2ccc(CO)cc2)n2nc(C)cc2n1 | -7.38% |
| Cc1ccc(C(=O)N2CC[C@H](N3CCOCC3)[C@H](CCCO)C2)cc1O | -154% |
| COc1cccc2c1OCC(CNC(=O)COCC(F)(F)C(F)F)C2 (stereo not given) | -134% |
| CN(C)C(=O)N1CCn2nc(CNC(=O)CCc3ccccn3)cc2C1 | -3.32% |
| CC(=O)N1CCc2c(nc(-c3ccccn3)nc2N(C)CC(O)CO)C1 (stereo not given) | -12.2% |
| Cc1cc(N(C)Cc2cc(C)on2)n2nc(C)c(C)c2n1 | 19.2% |
| Cc1cc(C)n(NC(=O)c2ccccc2C)c(=O)c1 | -5.05% |
| CCc1noc(CN2CCCN(Cc3cccs3)CC2)n1 | 2.76% |
| CCc1nc2n(n1)CC(NCc1cc(OC)c3c(c1)OCCO3)CC2 (stereo not given) | -4.93% |
| Cn1cnnc1C1CCCN(C(=O)NCCCn2cccn2)C1 (stereo not given) | -5.42% |
| CCN1CCOC(CNCc2ccccc2OCc2cccnc2)C1 (stereo not given) | -13.1% |
| O=C(CCN1CCCC1=O)Nc1cnn(-c2ccccc2Cl)c1 | 5.65% |
| Cc1nnc(CN(Cc2ccc3c(c2)OCO3)C2CCC(C)CC2)o1 (stereo not given) | -1.89% |

| Structure (SMILES) | cytotoxicity at 10 µM |
| --- | --- |
| CC(C(=O)NCCOc1ccc(F)cc1)n1cncn1 (stereo not given) | -1.46% |
| OC(CN1CCN(Cc2nc(C3CC3)no2)CC1)c1ccccc1 (stereo not given) | -10.9% |
| CCOc1ncccc1C(=O)N1CCC(Nc2ccc(C)nn2)CC1 | -20.6% |
| Cc1cccc(OCCN2CCCC(c3cc(C(N)=O)[nH]n3)C2)c1 (stereo not given) | -11.9% |
| Cc1nn(C)c(N(C)C)c1CNCc1ccnc(N2CCCC2)c1 | -11.4% |
| O=C(NCc1ccc(-n2cncn2)nc1)c1ccc2c(c1)CCC2 | -16.5% |
| Cc1nc(C)n(CC2CCCCN2Cc2cscn2)n1 (stereo not given) | -5.26% |
| Cc1nc(C)n(CC2CCCN2Cc2cnc(C)s2)n1 (stereo not given) | 0.0757% |
| CN1N=C(C(=O)Nc2cc(F)ccc2OCC2CCCO2)CCC1=O (stereo not given) | -8% |
| CC(=O)Nc1nc(C(=O)NC(C)c2ccc(F)cc2)cs1 (stereo not given) | -0.168% |
| CN1CC(=O)N(c2cccnc2)CC12CCN(C(=O)c1cccn1C)C2 (stereo not given) | 1.14% |
| Cc1cccc(CO[C@@H]2CC[C@H]3[C@H]2OCCN3Cc2cc(C)on2)n1 | -3.59% |
| CN(C)C(=O)COCc1cncc2c1CCN(Cc1ccccc1)C2 | -4.24% |
| O=C(NCc1cncc2c1CCN(CC1CCOC1)C2)c1ccco1 (stereo not given) | -9.55% |
| c1coc(CN2Cc3ccnn3CC(COCC3CC3)C2)c1 (stereo not given) | -153% |
| CCS(=O)(=O)N1CCC[C@]2(C(=O)N(C)C)CN(c3ncccn3)C[C@@H]2C1 | -3.26% |
| CC(=O)N1CCCC2(CN(Cc3ccc(C)s3)CCO2)C1 (stereo not given) | 0.102% |
| O=C(N[C@@H]1CN(C2CCCC2)C[C@@H]2CCCO[C@@H]21)c1cnccn1 | -1.58% |
| CN(Cc1ccco1)C[C@H]1OC[C@@H]2CCN(Cc3ccncc3)C[C@@H]21 | -1.62% |
| CNC(=O)[C@@H]1CCO[C@@H]2CCN(C3CCOCC3)C[C@@H]21 | 6.67% |
| CCN1C(=O)CCC12CCC(NC(=O)c1cc(C)on1)CC2 (stereo not given) | -0.0663% |
| CN1CCc2c(sc3c2C(=O)NC(C=Cc2ccccc2)N3)C1 (stereo not given) | 6.33% |
